Experimental data reported in ChEMBL document CHEMBL1156820, “Novel highly potent and selective sigma 1 receptor antagonists related to spipethiane” (J Med Chem, 2010).
Activity calls are given as the source filed them.

Experiments:
[1] = Cell cycle arrest in human MCF7/ADR cells highly expressing sigma1 receptor assessed as accumulation at G2/M phase at 10 uM after 48 hrs by propidium iodide staining based flow cytometry relative to control; format: functional; settings: NCI/ADR-RES
In short: (§1)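 MCF-7 or MCF-7/ADR cells (3 × 10⁵/mL) held 48 h at 37 °C, 5% CO2 with 10 μM compound. Fixed in cold 70% ethanol for 15 min on ice, then stained 40 min at 37 °C with PI (50 μg/mL) plus RNase A (0.1 mg/mL) and 0.05% Triton X-100. Flow cytometry over 10000 events; one of three experiments shown.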

[2] = system: MCF7; assay: Growth inhibition of human MCF7 cells at 10 uM after 48 hrs by SRB assay; format: functional, cell-based
In short: (§2)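 MCF-7 or MCF-7/ADR cells seeded at 1 × 10⁴/well, dosed after 24 h with 10 μM compound for 48 h at 37 °C, 5% CO2. Fixed with cold TCA, stained with 0.4% SRB in 1% acetic acid, dye solubilized in 10 mM Tris, absorbance read at 520 nm. Percent inhibition given as mean ± SEM of three experiments.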

[3] = system: Mus musculus; assay: Analgesic effect in CD1 mouse at 1 mg/kg, sc by radiant heat tail flick test; format: functional, organism-based; set-up: dose 1 mg/kg
In short: (§3)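 Male CD-1 mice, 25-35 g. Radiant heat tail flick, IR source aimed at the lower third of the tail. Basal latency (2-3 s) is the mean of two trials 30 min apart. Drug 1 mg/kg sc or vehicle (DMSO 1%) given 30 min before morphine 5.0 mg/kg sc or saline. Read at 30, 60, 90 and 120 min after morphine; cutoff 12 s. Reported as %MPE, mean ± SEM, n=8; ANOVA with Student-Newman-Keuls.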

[4] = Cell cycle arrest in human MCF7/ADR cells highly expressing sigma1 receptor assessed as accumulation at S phase at 10 uM after 48 hrs by propidium iodide staining based flow cytometry relative to control; format: functional; settings: NCI/ADR-RES; in short: as §1
[5] = system: Mus musculus; assay: Increase in morphine-induced analgesia in CD1 mouse at 1 mg/kg, sc administered 30 mins before morphine challenge measured after 60 to 120 mins post morphine challenge by radiant heat tail flick test; format: functional, organism-based; set-up: dose 1 mg/kg; in short: as §3
[6] = Cell cycle arrest in human MCF7/ADR cells highly expressing sigma1 receptor assessed as accumulation at G0/G1 phase at 10 uM after 48 hrs by propidium iodide staining based flow cytometry relative to control; format: functional; settings: NCI/ADR-RES; in short: as §1
[7] = Displacement of [3H]DTG from sigma2 receptor in rat cerebral cortex cell membrane; format: cell membranes
In short: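 Rat cerebral cortex membranes (100-200 μg protein) incubated with [3H]DTG (5 nM) and 300 nM (+)-pentazocine to mask σ1 sites, across a range of test concentrations, 2 h at 22 °C in 5 mM Tris/HCl pH 7.4. Nonspecific binding defined with 10 μM haloperidol. GF/B filtration, scintillation counting. Triplicates; Ki from two to three experiments.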

[8] = system: NCI/ADR-RES; assay: Growth inhibition of human MCF7/ADR cells highly expressing sigma1 receptor at 10 uM after 48 hrs by SRB assay; format: functional, cell-based; in short: as §2
[9] = molecular target: Sigma non-opioid intracellular receptor 1 (Homo sapiens, UniProt Q99720); assay: Displacement of [3H](+)-pentazocine from sigma1 receptor in human Jurkat cell membrane; format: cell membranes
[10] = Selectivity for human sigma1 receptor over rat sigma2 receptor
In short: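 Selectivity ratio is the antilog of pKi(σ1) minus pKi(σ2). σ1 binding: Jurkat membranes with [3H](+)-pentazocine (8 nM). σ2 binding: rat cortex membranes with [3H]DTG (5 nM) plus 300 nM (+)-pentazocine. Both run 2 h at 22 °C in 5 mM Tris/HCl pH 7.4, nonspecific binding with 10 μM haloperidol.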

[11] = Growth inhibition of human MCF7/ADR cells highly expressing sigma1 receptor after 48 hrs by SRB assay; format: functional; settings: NCI/ADR-RES
In short: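 Cells seeded at 1 × 10⁴/well; after 24 h, compound (10 nM-10 μM) added in quadruplicate for 48 h at 37 °C, 5% CO2, with a time-zero plate read. TCA fixation, 0.4% SRB stain, absorbance at 520 nm. GI50 is the concentration halving net protein increase, interpolated from % growth versus log concentration; mean of triplicates.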

[12] = Antagonist activity at sigma2 receptor in guinea pig ileum longitudinal muscle assessed as inhibition of 5-HT-induced contractions; format: functional, tissue-based; settings: Cavia porcellus
In short: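 Longitudinal muscle/myenteric plexus ileum segments from male guinea pigs (300-400 g), 1 g tension, Tyrode's at 37 °C gassed with 95% O2/5% CO2, 1 μM ketanserin present throughout. After 90 min equilibration, three noncumulative 5-HT concentration-response curves; the second is run with test compound. 5-HT contact 1 min, 20 min washes between doses; peak isotonic contraction recorded.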

[13] = system: NCI/ADR-RES; assay: Induction of apoptosis in human MCF7/ADR cells highly expressing sigma1 receptor at 10 uM after 48 hrs by Annexin V staining based flow cytometry relative to control; format: functional
In short: (§4)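 MCF-7 or MCF-7/ADR cells (3 × 10⁵/mL) exposed to 10 μM compound for 48 h at 37 °C, 5% CO2. Stained with Annexin V-FITC (1:40) for 10 min at room temperature in binding buffer (10 mM Hepes pH 7.4, 140 mM NaCl, 2.5 mM CaCl2), then read by FACS. Reported as % Annexin V+ cells, mean ± SEM of three experiments.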

[14] = system: MCF7; assay: Cell cycle arrest in human MCF7 cells assessed as accumulation at S phase at 10 uM after 48 hrs by propidium iodide staining based flow cytometry relative to control; format: functional; in short: as §1
[15] = system: MCF7; assay: Cell cycle arrest in human MCF7 cells assessed as accumulation at G2/M phase at 10 uM after 48 hrs by propidium iodide staining based flow cytometry relative to control; format: functional; in short: as §1
[16] = system: MCF7; assay: Induction of apoptosis in human MCF7 cells at 10 uM after 48 hrs by Annexin V staining based flow cytometry relative to control; format: functional; in short: as §4
[17] = system: MCF7; assay: Cell cycle arrest in human MCF7 cells assessed as accumulation at G0/G1 phase at 10 uM after 48 hrs by propidium iodide staining based flow cytometry relative to control; format: functional; in short: as §1

Sequence of Sigma non-opioid intracellular receptor 1 (Q99720 whole entry): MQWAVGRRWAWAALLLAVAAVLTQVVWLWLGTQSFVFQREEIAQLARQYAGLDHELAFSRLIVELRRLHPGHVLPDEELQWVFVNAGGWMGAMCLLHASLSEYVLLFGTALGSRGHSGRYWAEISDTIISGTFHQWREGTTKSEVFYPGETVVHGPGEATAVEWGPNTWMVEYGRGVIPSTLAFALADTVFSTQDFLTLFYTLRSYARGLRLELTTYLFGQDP

Structure (SMILES)	Activity [2]	pKi [7]	Activity [8]	Ki [9] [nM]	Ki selectivity ratio (sigma2/sigma1) [10]	IC50 [12] [nM]	other results
O=C1CC(C2CCN(Cc3ccccc3)CC2)Sc2ccccc21 (racemic)	inactive	5.81	Active				Activity [1]: 24.4%; Activity [3]: inactive; Activity [4]: 13.9%; Activity [5]: Active; Activity [6]: 61.5%
O=C1CC2(CCN(Cc3ccccc3)CC2)Oc2ccccc21	inactive	6.52	Active	0.209	1440	7200	GI50 [11]: 10000 nM
c1ccc(CN2CCC3(CC2)OCc2ccccc2S3)cc1	inactive	6.65	Active	0.0891	2510	> 10000	
c1ccc(CN2CCC3(CC2)OCc2ccccc2O3)cc1	inactive	6.64	Active	0.0977	2340	3900	
c1ccc(CN2CCC3(CCc4ccccc4C3)CC2)cc1		7.85		0.437	32	> 10000	
O=C(CCCN1CCC(O)(c2ccc(Cl)cc2)CC1)c1ccc(F)cc1 [HALOPERIDOL]		6.95					
c1ccc(CN2CCC3(CCc4ccccc4S3)CC2)cc1 [SPIPETHIANE]	inactive	6.4	Active	0.589	676	6300	Activity [1]: 24.8%; Activity [13]: 5.4%; Activity [4]: 20.1%; Activity [14]: 10%; Activity [6]: 55.1%; Activity [15]: 17%; Activity [16]: 2.7%; Activity [17]: 73%
c1ccc(CN2CCC3(CCc4ccccc4O3)CC2)cc1		7.66			36		pKi ([9]; jurkat): 9.21
O=C1CC(C2CCN(Cc3ccccc3)CC2)Oc2ccccc21 (racemic)	inactive	6.76	Active		2630		Activity [1]: 23.3%; Activity [4]: 14%; Activity [6]: 62.7%
c1ccc(CN2CCC(C3CCc4ccccc4S3)CC2)cc1 (racemic)	inactive	7.24	Active	0.0575	1000	8400	
O=C1CC(C2CCN(CCc3ccccc3)CC2)Oc2ccccc21 (racemic)	inactive	8.08	Active		76		
